One test concerns Escherichia coli. Nature of the test: Antibacterial activity against Escherichia coli ATCC 25922 after 24 hrs. It is filed as functional. The gist of the method:
(§1)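 Broth microdilution in MHB. Overnight cultures at 37 °C with shaking, diluted 40-fold and grown 2−3 h to mid-log, then added at final 5 × 10^5 CFU/mL. Compounds in 2-fold series, final 0.015−32 μg/mL, in duplicate. Incubated 24 h at 37 °C. MIC read visually as lowest concentration with no visible growth. Vancomycin, daptomycin and colistin as controls.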

The test system of test [1] is Staphylococcus aureus. The test is described as follows: Antibacterial activity against methicillin-resistant and glycopeptide-intermediate Staphylococcus aureus NRSA-NRS 1 after 24 hrs. It is filed as functional. Particulars: NRSA-NRS 1, 24 h. The gist of the method:
(§2)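 Broth microdilution in MHB. Overnight cultures grown at 37 °C with shaking, diluted 40-fold and grown 2−3 h to mid-log, then added at a final 5 × 10^5 CFU/mL. Compounds in 2-fold serial dilution, final 0.015−32 μg/mL, in duplicate. Incubated 24 h at 37 °C. MIC read visually as the lowest concentration with no visible growth. Vancomycin, daptomycin and colistin served as controls.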

The test system of the next test is Enterococcus faecalis. The test is described as follows: Antibacterial activity against Enterococcus faecalis clinical isolate expressing VanA after 24 hrs. It is filed as functional. In a few lines:
as §2

For test [2], the system named is Staphylococcus aureus. Nature of the test: Antibacterial activity against glycopeptide-intermediate Staphylococcus aureus NRSA-NRS 17 after 24 hrs. The settings on record: NRSA-NRS 17, 24 h. It is filed as functional. In a few lines: as §1
Another test has as its system Enterococcus faecium. Nature of the test: Antibacterial activity against multidrug-resistant Enterococcus faecium ATCC 51559 expressing VanA after 24 hrs. It is filed as functional. Particulars: ATCC 51559, 24 h. In a few lines:
as §2

A further test concerns Streptococcus pneumoniae. The test is described as follows: Antibacterial activity against multidrug-resistant Streptococcus pneumoniae ATCC 700677 after 24 hrs. The class given is functional. The settings on record: ATCC 700677, 24 h. The gist of the method: as §2
In test [3] the test system is Staphylococcus aureus. The test is described as follows: Antibacterial activity against methicillin-resistant Staphylococcus aureus ATCC 43300 after 24 hrs. The class given is functional. Particulars: ATCC 43300, 24 h. The gist of the method:
as §2

The next test concerns HEK293. The test is described as follows: Cytotoxicity against human HEK293 cells after 24 hrs. It is filed as cell-based. The settings on record: HEK293, 24 h. In a few lines: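 HEK293 cells seeded at 3000/well in DMEM with 10% FBS, attached 24 h at 37 °C, 5% CO2. Compounds from 1.28 mg/mL DMSO stock in 1:3 serial dilutions, final DMSO 1%, 24 h exposure. Resazurin 10 μM added for 2 h; fluorescence ex/em 560/590 nm. Four replicates; viability normalised to 1% DMSO and negative controls. Tamoxifen positive control.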

We go through five compounds from ChEMBL document CHEMBL3600305, “Flemingin-Type Prenylated Chalcones from the Sarawak Rainforest Plant Desmodium congestum” (J Nat Prod, 2015).

Values after ≈ are worked out from the molar mass of the structure shown. Where only a bound is given, the exact number is not on record here.

The term MIC denotes the lowest concentration found to suppress growth. Low readings indicate greater potency, high ones weaker potency. Take COLISTIN: in the test with Escherichia coli, it took 0.25 µg/mL to inhibit growth (MIC).

As for `CCCCCCCCCC(=O)N[C@@H](Cc1c[nH]c2ccccc12)C(=O)N[C@H](CC(N)=O)C(=O)N[C@@H](CC(=O)O)C(=O)N[C@@H]1C(=O)NCC(=O)N[C@@H](CCCN)C(=O)N[C@@H](CC(=O)O)C(=O)N[C@H](C)C(=O)N[C@@H](CC(=O)O)C(=O)NCC(=O)N[C@H](CO)C(=O)N[C@@H]([C@H](C)CC(=O)O)C(=O)N[C@@H](CC(=O)c2ccccc2N)C(=O)O[C@@H]1C`, the MIC against Staphylococcus aureus [1] amounted to 16 µg/mL (≈ 9.87 µM); in the test on Enterococcus faecalis, 8 µg/mL (≈ 4.94 µM); in the test on Staphylococcus aureus [2], 8 µg/mL (≈ 4.94 µM); in the test with Enterococcus faecium, 16 µg/mL (≈ 9.87 µM); in the test with Streptococcus pneumoniae, 2 µg/mL (≈ 1.23 µM); in the test on Staphylococcus aureus [3], 1.2 µg/mL (≈ 0.74 µM).

`CN[C@H](CC(C)C)C(=O)N[C@H]1C(=O)N[C@@H](CC(N)=O)C(=O)N[C@H]2C(=O)N[C@H]3C(=O)N[C@H](C(=O)N[C@H](C(=O)O)c4cc(O)cc(O)c4-c4cc3ccc4O)[C@H](O)c3ccc(c(Cl)c3)Oc3cc2cc(c3O[C@@H]2O[C@H](CO)[C@@H](O)[C@H](O)[C@H]2O[C@H]2C[C@](C)(N)[C@H](O)[C@H](C)O2)Oc2ccc(cc2Cl)[C@H]1O` [VANCOMYCIN]: the minimal inhibitory concentration (MIC) against Staphylococcus aureus [1] is 8 µg/mL (≈ 5.52 µM); against Enterococcus faecalis, over 32 µg/mL; against Staphylococcus aureus [2], 8 µg/mL (≈ 5.52 µM); in the test on Enterococcus faecium, over 32 µg/mL; in the test on Streptococcus pneumoniae it was 2 µg/mL (≈ 1.38 µM).

In general, IC50 refers to the concentration needed to halve the response being measured. A higher IC50 goes with weaker potency in that assay. As for `COc1cc(C(=O)/C=C/c2cc(O)ccc2O)c(O)c2c1OC(C)(CCC=C(C)C)C=C2` (stereo not drawn), the MIC in the test with Staphylococcus aureus [1] was 32 µg/mL (≈ 73.3 µM); in the test with Enterococcus faecalis it was 16 µg/mL (≈ 36.7 µM); with Staphylococcus aureus [2] it was over 32 µg/mL; against Escherichia coli (ATCC 25922, 24 h), over 32 µg/mL; with Enterococcus faecium it was 32 µg/mL (≈ 73.3 µM); against Streptococcus pneumoniae, 32 µg/mL (≈ 73.3 µM). In addition, in the test with Staphylococcus aureus [3], the MIC came out at 32 µg/mL (≈ 73.3 µM). In the test on HEK293, this compound registered an IC50 of 21 µM.

For `COc1cc(C(=O)/C=C/c2cccc(O)c2O)c(O)c2c1OC(C)(CCC=C(C)C)C=C2` (stereo not drawn), the MIC against Staphylococcus aureus [1] is 32 µg/mL (≈ 73.3 µM); against Enterococcus faecalis, 16 µg/mL (≈ 36.7 µM); against Staphylococcus aureus [2], over 32 µg/mL; with Escherichia coli (ATCC 25922, 24 h) it was over 32 µg/mL; against Enterococcus faecium, 32 µg/mL (≈ 73.3 µM); against Streptococcus pneumoniae it was 32 µg/mL (≈ 73.3 µM). The compound also returned a minimal inhibitory concentration (MIC) in the test on Staphylococcus aureus [3] of 32 µg/mL (≈ 73.3 µM). This compound showed an IC50 with HEK293 of 37 µM.
